Only some compounds are listed: those with a hit (about 1.5% of all), similar ones and a draw of the others.
APJ antagonist: antagonists of human apelin receptor APJ, primary screen, CHO-K1 cells, beta-arrestin complementation, luminescence; inhibition, % at 20 µM; AID 2521, 2010; actives 0.32% (n = 330,000);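 active means inhibition above about 40% at 20 µM, limit read from the data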;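 further: cells challenged with 10 nM apelin-13 agonist together with compound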
APJ agonist: agonists of human apelin receptor APJ, primary screen, CHO-K1 cells, PathHunter beta-arrestin, luminescence; actives 0.11% (n = 330,000); 0% DMSO wells, 100% apelin; activation, % at 20 µM; P35414;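 active means activation more than six SD over the plate average, tested at 20 µM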
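Test system – PathHunter CHO-K1 APJ (AGTRL-1) beta-arrestin reporter cells · Input – 1000 cells/well · Compound – single test compound dose, 20 µM final, 1% DMSO · Times – compound stimulation 90 min at 25 °C, detection 60 min · Technique – beta-gal luminescence · Read-out basis – APJ–arrestin association signal · Control set – negative DMSO alone, positive Apelin-13 at 10 nM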
CXCR6 inh: CXCR6 receptor inhibitors, primary screen, cell-based, beta-arrestin, luminescence, CHO-K1 PathHunter, 1536-well; AID 602244, 2012; inhibition, % at 20 µM; actives 0.36% (n = 360,000); C-X-C chemokine receptor type 6 (Homo sapiens), O00574; in the data active means inhibition above about 34%, passing the limit was not always enough;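 further: antagonist mode with CXCL16 agonist at 10 nM final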
CCR6 antag: CCR6 receptor antagonists, primary screen, cell-based, CHO-K1, luminescence, beta-arrestin, uHTS. C-C chemokine receptor type 6 (Homo sapiens), P51684. CHO-K1 CCR6 PathHunter beta-arrestin, CCL20-stimulated. inhibition, % at 20 µM. actives 0.49% (n = 340,000);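 active means compounds whose inhibition of the agonist-driven luminescence signal at 20 µM reaches about 50%, limit read from the data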;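 further: cells stimulated with CCL20 at 14 nM final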
EBI2 antag: EBI2 receptor antagonists, beta-arrestin recruitment, primary screen, cell-based, luminescence, 7a,25-OHC stimulation, uHTS; AID 651636, 2012; inhibition, % at 5 µM; 7a,25-OHC stimulated; actives 0.81% (n = 360,000); in the data active means inhibition above about 38%;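 further: enzyme fragment complementation signal reports receptor beta-arrestin coupling in cells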
Target sequence (P32249 whole entry, looked up, the tested form may be a part): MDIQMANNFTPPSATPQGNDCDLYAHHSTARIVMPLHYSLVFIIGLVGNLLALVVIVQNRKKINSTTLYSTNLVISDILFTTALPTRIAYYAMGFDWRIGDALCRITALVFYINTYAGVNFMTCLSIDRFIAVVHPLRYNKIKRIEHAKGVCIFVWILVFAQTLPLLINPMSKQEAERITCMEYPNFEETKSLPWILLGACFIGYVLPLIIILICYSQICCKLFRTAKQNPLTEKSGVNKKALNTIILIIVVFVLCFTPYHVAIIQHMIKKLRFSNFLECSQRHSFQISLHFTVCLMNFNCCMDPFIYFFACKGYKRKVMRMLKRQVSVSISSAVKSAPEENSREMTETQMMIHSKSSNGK
EBI2 antag conf: EBI2 antagonist hit retest, beta-arrestin, confirmation, cell-based, single concentration, luminescence, 7a,25-OHC stimulation; shares compounds with EBI2 antag; 7a,25-OHC antagonism; inhibition, % at 5 µM; actives 29% (n = 2,400);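 active means inhibition of at least 50%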
EBI2 ag: EBI2 agonist activity of antagonist hits, confirmation, counter-screen for EBI2 antagonist project, cell-based, single concentration, agonist mode, luminescence; activation, % at 5 µM; shares compounds with EBI2 antag; EBI2-expressing cells, 60 min; 0% vehicle, 100% 7α,25-dihydroxycholesterol control; 2,400 tested, under 10 active; AID 652000, 2013;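 active means activation of at least 50%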
bGal cs: E. coli beta-galactosidase enzyme inhibition, confirmation, counter-screen for EBI2 antagonist project, biochemical, luminescence, single concentration; shares compounds with EBI2 antag; purified beta-galactosidase, luminescent Galacton Star, 15 min; inhibition, % at 5 µM; actives 1% (n = 2,400);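 active means replicate-average signal at least 3 plate SD below neutral wells, shown as high inhibition, flagging enzyme-inhibiting false positives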;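 further: higher means stronger loss of beta-gal luminescence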
Of the large screens only hits and unclear results are named; the others gave an inactive call (follow-up assays come after a bar, where shown).

O=C(CSc1ccc(Cl)cc1)N1CCN(c2ccc([N+](=O)[O-])cc2Cl)CC1	EBI2 antag 83.7 | EBI2 antag conf inactive | EBI2 ag inactive | bGal cs inactive
O=C(NC1CCCC1)c1nc(-c2ccco2)oc1-c1ccccc1	none (no result: APJ antagonist, APJ agonist, CXCR6 inh, CCR6 antag)
O=C(/C=C/c1ccc(Cl)cc1Cl)N1CCN(c2ccccc2[N+](=O)[O-])CC1	EBI2 antag 82.5 | EBI2 antag conf 61.7 | EBI2 ag inactive | bGal cs inactive
C=CCn1c(SCc2ccc(C(=O)Nc3ccccc3)cc2)nnc1-c1ccccc1	EBI2 antag 49 | EBI2 antag conf inactive | EBI2 ag inactive | bGal cs inactive
CCc1ccc(NC(=O)C2CCN(S(=O)(=O)c3ccc4c(c3)N(C(C)=O)CCO4)CC2)cc1	none
CCOc1ccc(-c2c(C(=O)N/N=C/c3ccc(O)cc3)nnn2-c2nonc2N)cc1	none
Cc1ccc(C(=O)NC(=S)Nc2cccc3nsnc23)cc1	none
Cc1noc(C)c1S(=O)(=O)NC(=O)C1(C)CCN1C(=O)CC(c1ccccc1)c1ccccc1 (stereo unspecified)	none (no result: APJ antagonist, APJ agonist, CCR6 antag)
O=C(NCc1ccccc1)C(c1ccncc1)N(C(=O)c1csnn1)C1CC1 (stereo unspecified)	none
Cc1cccc(N2CCN(C(=O)/C=C/c3cccs3)CC2)c1C	EBI2 antag 85 | EBI2 antag conf 58 | EBI2 ag inactive | bGal cs inactive
Fc1ccc(Nc2ccc(-c3ccc(F)cc3)nn2)cc1	EBI2 antag 60 | EBI2 antag conf inactive | EBI2 ag inactive | bGal cs inactive
Cc1ccc(C2CC(=O)C=C(Nc3ccc(Cl)cc3)C2)cc1 (stereo unspecified)	EBI2 antag 75 | EBI2 antag conf 64 | EBI2 ag inactive | bGal cs inactive
Cc1ccc(C(=O)COC(=O)CN2C(=O)C3C4CCC(C4)C3C2=O)cc1C (stereo unspecified)	none
CC1(C)Cc2cccc(OCC(=O)OCC(=O)Nc3cccc(S(N)(=O)=O)c3)c2O1	none
O=C1N=C(N2CCCCC2)S/C1=C\c1ccncc1	none
COc1cc(N/N=C(\C)c2ccc(N)cc2)nc(-c2ccccc2)n1	none
NC(=O)c1ccc(N=Nc2c(-c3ccccc3)[nH]n(-c3ccccc3)c2=O)cc1	none (no result: CXCR6 inh, CCR6 antag, EBI2 antag)
COc1ccccc1C(=O)Nc1nc2ccccc2s1	none
CCOc1ccc(OCC)c(NC(=O)CN(c2ccc(OC)cc2)S(=O)(=O)c2c(C)noc2C)c1	EBI2 antag 69.3 | EBI2 antag conf inactive | EBI2 ag inactive | bGal cs inactive
N#Cc1ccc(C23CC4(C2)[C@H](CN(Cc2cccnc2)[C@@H]4c2ccccc2)C3c2ccccc2)cc1 (stereo partly specified)	EBI2 antag 71.6 | EBI2 antag conf inactive | EBI2 ag inactive | bGal cs inactive
O=C(NNc1ncc(C(F)(F)F)cc1Cl)c1ccc(Cl)c(Cl)c1	none
O=C1CCN(Cc2ccccc2)CCN1[C@H](CO)Cc1ccccc1	none
COc1ccc(CCC(=O)N2CCN(S(=O)(=O)c3ccc(C)cc3)CC2)cc1	EBI2 antag 49.4 | EBI2 antag conf inactive | EBI2 ag inactive | bGal cs inactive
O=C1CC2(CCN(C(=O)c3ccc(Br)cc3)CC2)Oc2ccccc21	EBI2 antag 54 | EBI2 antag conf inactive | EBI2 ag inactive | bGal cs inactive
